Calls of active or inactive are those of the source. The rule behind the calls is not given here.
Experiments:
[1] = Inhibition of [3H]epibatidine binding at the alpha beta nicotinic AChR in male rat cerebral cortex; assay type: tissue-based
[2] = species: Mus musculus; experiment: Compound was tested for inhibition of antinociceptive effect of nicotine in mice by hotplate assay; NA=Inactive; assay type: functional, organism-based
Summary of the method: (§1)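 Antagonism was tested in male ICR mice given test agent sc, measuring blockade of nicotine-induced antinociception in tail-flick or hot-plate tests. Potency is expressed as AD50 in mg/kg with confidence limits.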

[3] = species: Mus musculus; experiment: Compound was tested for inhibition of antinociceptive effect of nicotine in mice by tail-flick assay; NA=Inactive; assay type: functional, organism-based; summary of the method: as §1
[4] = tested on: Mus musculus; experiment: Compound at 10 mg/Kg was tested for antinociception in mice by hotplate assay; assay type: functional
Summary of the method: (§2)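 Male ICR mice were given test agent and assessed for antinociception by tail-flick or hot-plate. Results are expressed as ED50 in mg/kg with confidence limits, or as percent effect at a single stated mg/kg dose.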

[5] = tested on: Mus musculus; experiment: Compound at 10 mg/Kg was tested for antinociception in mice by tail-flick assay; assay type: functional; summary of the method: as §2
[6] = tested on: Mus musculus; experiment: Compound at 10 mg/Kg was tested for hypothermia in mice; assay type: functional
Summary of the method: (§3)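 Male ICR mice were dosed and body temperature or locomotor activity was recorded. Values are ED50 in mg/kg with confidence limits, or the effect (change in °C for temperature) at a single stated mg/kg dose.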

[7] = species: Mus musculus; experiment: Compound was tested to block the antinociceptive effect of nicotine in mice by hotplate assay; assay type: functional; summary of the method: as §1
[8] = species: Mus musculus; experiment: Compound was tested to block the antinociceptive effect of nicotine in mice by tail-flick assay; assay type: functional; summary of the method: as §1
[9] = tested on: Mus musculus; experiment: Compound at 15 mg/Kg was tested for antinociception in mice by hotplate assay; assay type: functional; summary of the method: as §2
[10] = tested on: Mus musculus; experiment: Compound at 15 mg/Kg was tested for antinociception in mice by tail-flick assay; assay type: functional; summary of the method: as §2
[11] = species: Mus musculus; experiment: Effective dose for hypomotility in mice was determined; assay type: functional; summary of the method: as §3
[12] = species: Mus musculus; experiment: Effective dose for antinociception in mice was determined by hotplate assay
[13] = species: Mus musculus; experiment: Effective dose for antinociception in mice was determined by tail-flick assay
[14] = species: Mus musculus; experiment: Effective dose for hypothermia in mice was determined

| Structure (SMILES) | Ki [1] | Temperature [6] | AD50 [7] | AD50 [8] | Effect [9] | Effect [10] | further results |
| --- | --- | --- | --- | --- | --- | --- | --- |
| CN(C)c1ncc(C2CC3CCC2N3)cc1-c1ccccc1 (configuration not stated) | 57.5 nM | – | – | – | – | – | – |
| Nc1ncc(C2CC3CCC2N3)cc1-c1ccccc1 (configuration not stated) | 0.33 nM | -0.5 °C | – | – | – | – | AD50 [2]: inactive; AD50 [3]: inactive; Effect [4]: 15%; Effect [5]: 2% |
| Clc1ncc(C2CC3CCC2N3)cc1-c1ccccc1 (configuration not stated) | 0.021 nM | – | – | – | – | – | – |
| Nc1ccc(C2CC3CCC2N3)cn1 (configuration not stated) | 1.3 nM | – | – | – | – | – | – |
| Fc1ccc(C2CC3CCC2N3)cn1 (configuration not stated) | 0.027 nM | – | – | – | – | – | – |
| Fc1ncc(C2CC3CCC2N3)cc1-c1ccccc1 (racemic) | – | -0.5 °C | 1.2 mg/kg | 0.5 mg/kg | 4% | 3% | ED50 [11]: 4.7 mg/kg |
| Fc1ncc(C2CC3CCC2N3)cc1-c1ccccc1 (single isomer, unassigned; (+)) | 0.24 nM | -0.4 °C | 2.4 mg/kg | 1 mg/kg | 8% | 7% | – |
| Fc1ncc(C2CC3CCC2N3)cc1-c1ccccc1 (stereo in doubt; (-)-5a) | 0.26 nM | -0.8 °C | 0.7 mg/kg | 0.08 mg/kg | 10% | 5% | – |
| CN1CCC[C@H]1c1cccnc1 [NICOTINE] | – | – | – | – | – | – | ED50 [12]: 0.004 mg/kg; ED50 [13]: 0.006 mg/kg; ED50 [11]: 0.5 mg/kg; ED50 [14]: 0.004 mg/kg |

Reference: ChEMBL document CHEMBL1134279, “Synthesis, nicotinic acetylcholine receptor binding, and antinociceptive properties of 2-exo-2-(2'-substituted-3'-phenyl-5'-pyridinyl)-7-azabicyclo[2.2.1]heptanes. Novel nicotinic antagonist” (J Med Chem, 2001)
